Reference: ChEMBL document CHEMBL1629486, “Antimicrobial, antitumor and 5α-reductase inhibitor activities of some hydrazonoyl substituted pyrimidinones” (Eur J Med Chem, 2010)

Experiments:
T47D = assay: Growth inhibition of human T47D cells assessed as cell growth at 1 M after 48 hrs by sulforhodamine B assay; format: functional; design: scale not given: the % may be the effect or the level left
Outline: (§1)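 NCI 60-cell panel screen, single dose (1.0 M as printed). Cells grown in RPMI 1640 with 5% fetal bovine serum and 2 mM L-glutamine, seeded at 5000–40,000 cells/well, preincubated 24 h at 37 °C in 5% CO2 at 100% humidity, then exposed to compound for 48 h. Sulforhodamine B staining read-out. Result given as growth percent: 100 = no inhibition, 0 = no net growth, negative = lethality.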

SF-268 = assay: Growth inhibition of human SF268 cells assessed as cell growth at 1 M after 48 hrs by sulforhodamine B assay; format: functional; design: scale not given: the % may be the effect or the level left; outline: as §1
SN12C = assay: Growth inhibition of human SN12C cells assessed as cell growth at 1 M after 48 hrs by sulforhodamine B assay; format: functional; design: scale not given: the % may be the effect or the level left; outline: as §1
Candida albicans = assay: Antimicrobial activity against Candida albicans at 1 to 5 ug/ml by agar well diffusion method; format: functional
Outline: (§2)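 Agar well diffusion against bacteria and fungi. Inhibition zone is scored beyond the control: ++ 0.6–1.0 cm, + 0.1–0.5 cm, 0 no inhibition.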

NCI-H322M = assay: Growth inhibition of human NCI-H322M cells assessed as cell growth at 1 M after 48 hrs by sulforhodamine B assay; format: functional; design: scale not given: the % may be the effect or the level left
Outline: (§3)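 NCI 60-cell screen at a single high dose. Cells are grown in RPMI 1640 with 5% FBS and 2 mM L-glutamine, then plated at 5000–40,000 cells/well and held 24 h at 37 °C in 5% CO2 at 100% humidity. Drug is then added and plates are incubated another 48 h, with SRB staining as read-out. Results are given as growth percent (100 = no inhibition, 0 = no net growth, negative = lethality).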

OVCAR-3 = assay: Growth inhibition of human OVCAR3 cells assessed as cell growth at 1 M after 48 hrs by sulforhodamine B assay; format: functional; design: scale not given: the % may be the effect or the level left; outline: as §3
SK-MEL-2 = assay: Growth inhibition of human SK-MEL-2 cells assessed as cell growth at 1 M after 48 hrs by sulforhodamine B assay; format: functional; design: scale not given: the % may be the effect or the level left; outline: as §1
Staphylococcus aureus = assay: Antimicrobial activity against Staphylococcus aureus at 1 to 5 ug/ml by agar well diffusion method; format: functional; outline: as §2
HCT-116 = assay: Growth inhibition of human HCT116 cells assessed as cell growth at 1 M after 48 hrs by sulforhodamine B assay; format: functional; design: scale not given: the % may be the effect or the level left; outline: as §3
KM12 = assay: Growth inhibition of human KM12 cells assessed as cell growth at 1 M after 48 hrs by sulforhodamine B assay; format: functional; design: scale not given: the % may be the effect or the level left; outline: as §3
CAKI-1 = assay: Growth inhibition of human Caki1 cells assessed as cell growth at 1 M after 48 hrs by sulforhodamine B assay; format: functional; design: scale not given: the % may be the effect or the level left; outline: as §3
LOX IMVI = assay: Growth inhibition of human LOXIMVI cells assessed as cell growth at 1 M after 48 hrs by sulforhodamine B assay; format: functional; design: scale not given: the % may be the effect or the level left; outline: as §3
UACC-257 = assay: Growth inhibition of human UACC257 cells assessed as cell growth at 1 M after 48 hrs by sulforhodamine B assay; format: functional; design: scale not given: the % may be the effect or the level left; outline: as §1
NCI-H226 = assay: Growth inhibition of human NCI-H226 cells assessed as cell growth at 1 M after 48 hrs by sulforhodamine B assay; format: functional; design: scale not given: the % may be the effect or the level left; outline: as §3
MDA-MB-468 = assay: Growth inhibition of human MDA-MB-468 cells assessed as cell growth at 1 M after 48 hrs by sulforhodamine B assay; format: functional; design: scale not given: the % may be the effect or the level left; outline: as §3
HOP-62 = assay: Growth inhibition of human HOP62 cells assessed as cell growth at 1 M after 48 hrs by sulforhodamine B assay; format: functional; design: scale not given: the % may be the effect or the level left; outline: as §3
Rattus norvegicus [1] = organism: Rattus norvegicus; assay: Acute toxicity in albino rat; format: organism-based; conditions: in vivo
Outline: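 Male albino rats received injections of increasing doses. LD50 and LD90, the doses killing 50% and 90% of the animals, were calculated by the Austen and Brocklehurst method.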

BT-549 = assay: Growth inhibition of human BT549 cells assessed as cell growth at 1 M after 48 hrs by sulforhodamine B assay; format: functional; design: scale not given: the % may be the effect or the level left; outline: as §3
MDA-MB-231 = assay: Growth inhibition of human MDA-MB-231 cells assessed as cell growth at 1 M after 48 hrs by sulforhodamine B assay; format: functional; design: scale not given: the % may be the effect or the level left; outline: as §3
TK-10 = assay: Growth inhibition of human TK10 cells assessed as cell growth at 1 M after 48 hrs by sulforhodamine B assay; format: functional; design: scale not given: the % may be the effect or the level left; outline: as §1
MCF7 = assay: Growth inhibition of human MCF7 cells assessed as cell growth at 1 M after 48 hrs by sulforhodamine B assay; format: functional; design: scale not given: the % may be the effect or the level left; outline: as §3
OVCAR-5 = assay: Growth inhibition of human OVCAR5 cells assessed as cell growth at 1 M after 48 hrs by sulforhodamine B assay; format: functional; design: scale not given: the % may be the effect or the level left; outline: as §3
MDA-MB-435 = assay: Growth inhibition of human MDA-MB-435 cells assessed as cell growth at 1 M after 48 hrs by sulforhodamine B assay; format: functional; design: scale not given: the % may be the effect or the level left; outline: as §3
RXF 393 = assay: Growth inhibition of human RXF393 cells assessed as cell growth at 1 M after 48 hrs by sulforhodamine B assay; format: functional; design: scale not given: the % may be the effect or the level left; outline: as §1
HT-29 = assay: Growth inhibition of human HT-29 cells assessed as cell growth at 1 M after 48 hrs by sulforhodamine B assay; format: functional; design: scale not given: the % may be the effect or the level left; outline: as §3
MOLT-4 = assay: Growth inhibition of human MOLT4 cells assessed as cell growth at 1 M after 48 hrs by sulforhodamine B assay; format: functional; design: scale not given: the % may be the effect or the level left; outline: as §3
UO-31 = assay: Growth inhibition of human UO31 cells assessed as cell growth at 1 M after 48 hrs by sulforhodamine B assay; format: functional; design: scale not given: the % may be the effect or the level left; outline: as §1
Rattus norvegicus [2] = assay: Effect on circulating testosterone and dihydrotestosterone level in sc dosed Sprague-Dawley rat by radioimmunoassay relative to anastrozole; format: functional
Outline: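 Serum testosterone and DHT were measured by RIA in ether extracts of serum (0.5 mL serum, 2 mL diethyl ether, 60 s shaking), without chromatography, in rats dosed at several levels. Relative potency is the ED50 of anastrozole divided by the ED50 of the test agent, where ED50 is the dose giving 50% of the pharmacological response.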

HOP-92 = assay: Growth inhibition of human HOP92 cells assessed as cell growth at 1 M after 48 hrs by sulforhodamine B assay; format: functional; design: scale not given: the % may be the effect or the level left; outline: as §3
NCI-H522 = assay: Growth inhibition of human NCI-H522 cells assessed as cell growth at 1 M after 48 hrs by sulforhodamine B assay; format: functional; design: scale not given: the % may be the effect or the level left; outline: as §3
[3] = tested on: Syncephalastrum racemosum; assay: Antimicrobial activity against Syncephalastrum racemosum at 1 to 5 ug/ml by agar well diffusion method; format: functional; outline: as §2
SNB-75 = assay: Growth inhibition of human SNB75 cells assessed as cell growth at 1 M after 48 hrs by sulforhodamine B assay; format: functional; design: scale not given: the % may be the effect or the level left; outline: as §1
SR = assay: Growth inhibition of human SR cells assessed as cell growth at 1 M after 48 hrs by sulforhodamine B assay; format: functional; design: scale not given: the % may be the effect or the level left; outline: as §1
CCRF-CEM = assay: Growth inhibition of human CCRF-CEM cells assessed as cell growth at 1 M after 48 hrs by sulforhodamine B assay; format: functional; design: scale not given: the % may be the effect or the level left; outline: as §3

Row | SMILES | Activity (T47D) [%] | Activity (SF-268) [%] | Activity (SN12C) [%] | diameter of the inhibition zone (DIZ) (Candida albicans) [cm] | Activity (NCI-H322M) [%] | Activity (OVCAR-3) [%] | Activity (SK-MEL-2) [%] | diameter of the inhibition zone (DIZ) (Staphylococcus aureus) [cm] | Activity (HCT-116) [%] | Activity (KM12) [%] | Activity (CAKI-1) [%] | Activity (LOX IMVI) [%] | Activity (NCI-H226) [%] | Activity (HOP-62) [%] | LD50 (Rattus norvegicus [1]) [mg/kg] | LD90 (Rattus norvegicus [1]) [mg/kg] | Activity (BT-549) [%] | Activity (MDA-MB-231) [%] | Activity (TK-10) [%] | Activity (MCF7) [%] | also measured
1 | CC(=O)c1ccc(N/N=C(\C(=O)c2ccc(Cl)cc2)c2nc(C)cc(=O)[nH]2)cc1 | 75.56 | 95.91 | 95.54 | 0 | 100.21 | 104.16 | 99.06 | 0 | 90.39 | 100.14 | 95 | 90.57 | 111 | 116.72 | 1.87034 | 2.25087 | 99.42 | 85.96 | 120.15 | 89.39 | Activity (UACC-257): 99.94%; Activity (MDA-MB-468): 94.65%; Activity (OVCAR-5): 91.69%; Activity (MDA-MB-435): 95.8%; Activity (RXF 393): 94.35%; Activity (HT-29): 101.59%; Activity (MOLT-4): 84.16%; Activity (UO-31): 75.87%; Ratio ED50 (Rattus norvegicus [2]): 1.562; Activity (HOP-92): 97.73%; Activity (NCI-H522): 84.76%; diameter of the inhibition zone (DIZ) [3]: 0 cm; Activity (SNB-75): 91.94%; Activity (SR): 62.16%
2 | Cc1ccc(N/N=C(\C(=O)c2ccc(Cl)cc2)c2nc(C)cc(=O)[nH]2)cc1 | 88.32 | 107.28 | 99.97 | 0 | 106.17 | 95.76 | 95.33 | 0 | 86.94 | 114.61 | 112.71 | 92.62 | 107.41 | 94.24 | 2.663 | 4.35687 | 117.79 | 95.9 | 136.08 | 91.01 | Activity (CCRF-CEM): -15.08%; Activity (UACC-257): 104.52%; Activity (OVCAR-5): 121.85%; Activity (MDA-MB-435): 123.17%; Activity (RXF 393): 40.73%; Activity (HT-29): 110.66%; Activity (MOLT-4): 98.62%; Ratio ED50 (Rattus norvegicus [2]): 6.301; Activity (HOP-92): 90.99%; diameter of the inhibition zone (DIZ) [3]: 0 cm; Activity (SNB-75): 115.66%; Activity (SR): 84.35%
3 | Cc1cc(=O)[nH]c(/C(=N/Nc2ccccc2)C(=O)c2ccc(Cl)cc2)n1 | 77.02 | 117.24 | 93.24 | 0 | 107.24 | 97.53 | 102.42 | 0 | 86.88 | 101.95 | 103.86 | 98.95 | 108.67 | 104.07 | 2.11122 | 3.24592 | 97.44 | 101.67 | 65.49 | 90.11 | Activity (CCRF-CEM): 66.03%; Activity (OVCAR-5): 117.08%; Activity (MDA-MB-435): 107.78%; Activity (RXF 393): 28.48%; Activity (HT-29): 105.27%; Activity (MOLT-4): 39.84%; Activity (UO-31): 116.06%; Ratio ED50 (Rattus norvegicus [2]): 5.166; Activity (HOP-92): 88.71%; diameter of the inhibition zone (DIZ) [3]: 0 cm; Activity (SNB-75): 128.46%
